Test results published in ChEMBL document CHEMBL3817826, “H2S-Donating Doxorubicins May Overcome Cardiotoxicity and Multidrug Resistance” (J Med Chem, 2016).
Activity calls are given as the source filed them. The calls are words filed in the database; no cut-off is given here.

Legend:
H9c2 [1] = assay: Cytotoxicity in rat H9c2 cells at 5 uM incubated for 24 hrs by LDH release-based spectrofluorimetrical analysis relative to control; type: cell-based; conditions: h9c2, 24 h
In short: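 Cells exposed 24 h to 5 μM drug in DMEM with 10% FBS at 37 °C, 5% CO2. Medium spun 12,000 × g 5 min. Cells sonicated in 82.3 mM triethanolamine phosphate-HCl pH 7.6. LDH in medium and lysate followed 6 min at 340 nm. Extracellular LDH reported as % of total dish activity, duplicate, n = 3, mean ± SD.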

U2OS [2] = assay: Increase in intracellular ROS accumulation in human U2OS/DX30 cells at 5 uM incubated for 24 hrs in presence of hydroxocobalamin by DCFDA-AM probe-based fluorimetrical analysis relative to control; type: functional, cell-based
In short: (§1)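 Cells grown in DMEM with 10% FBS at 37 °C, 5% CO2, resistant variants selected in 30, 100 or 580 ng/mL doxorubicin; treated 24 h with 5 μM drug plus 100 μM hydroxocobalamin. 1×10^6 cells loaded 30 min at 37 °C with 5 μM DCFDA-AM in PBS; fluorescence at ex 492/em 517 nm, expressed as nmol ROS/mg protein; duplicates, n = 3.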

U2OS [3] = assay: Increase in intracellular ROS accumulation in human U2OS/DX580 cells at 5 uM incubated for 24 hrs in presence of hydroxocobalamin by DCFDA-AM probe-based fluorimetrical analysis relative to control; type: functional, cell-based; in short: as §1
[4] = target: DNA topoisomerase 2-alpha (Homo sapiens) (UniProt P11388); assay: Inhibition of human topoisomerase 2-mediated DNA cleavage at 5 uM using supercoiled pHOT1 plasmid as substrate by agarose gel electrophoresis
DNA topoisomerase 2-alpha (Homo sapiens), sequence (P11388 whole entry): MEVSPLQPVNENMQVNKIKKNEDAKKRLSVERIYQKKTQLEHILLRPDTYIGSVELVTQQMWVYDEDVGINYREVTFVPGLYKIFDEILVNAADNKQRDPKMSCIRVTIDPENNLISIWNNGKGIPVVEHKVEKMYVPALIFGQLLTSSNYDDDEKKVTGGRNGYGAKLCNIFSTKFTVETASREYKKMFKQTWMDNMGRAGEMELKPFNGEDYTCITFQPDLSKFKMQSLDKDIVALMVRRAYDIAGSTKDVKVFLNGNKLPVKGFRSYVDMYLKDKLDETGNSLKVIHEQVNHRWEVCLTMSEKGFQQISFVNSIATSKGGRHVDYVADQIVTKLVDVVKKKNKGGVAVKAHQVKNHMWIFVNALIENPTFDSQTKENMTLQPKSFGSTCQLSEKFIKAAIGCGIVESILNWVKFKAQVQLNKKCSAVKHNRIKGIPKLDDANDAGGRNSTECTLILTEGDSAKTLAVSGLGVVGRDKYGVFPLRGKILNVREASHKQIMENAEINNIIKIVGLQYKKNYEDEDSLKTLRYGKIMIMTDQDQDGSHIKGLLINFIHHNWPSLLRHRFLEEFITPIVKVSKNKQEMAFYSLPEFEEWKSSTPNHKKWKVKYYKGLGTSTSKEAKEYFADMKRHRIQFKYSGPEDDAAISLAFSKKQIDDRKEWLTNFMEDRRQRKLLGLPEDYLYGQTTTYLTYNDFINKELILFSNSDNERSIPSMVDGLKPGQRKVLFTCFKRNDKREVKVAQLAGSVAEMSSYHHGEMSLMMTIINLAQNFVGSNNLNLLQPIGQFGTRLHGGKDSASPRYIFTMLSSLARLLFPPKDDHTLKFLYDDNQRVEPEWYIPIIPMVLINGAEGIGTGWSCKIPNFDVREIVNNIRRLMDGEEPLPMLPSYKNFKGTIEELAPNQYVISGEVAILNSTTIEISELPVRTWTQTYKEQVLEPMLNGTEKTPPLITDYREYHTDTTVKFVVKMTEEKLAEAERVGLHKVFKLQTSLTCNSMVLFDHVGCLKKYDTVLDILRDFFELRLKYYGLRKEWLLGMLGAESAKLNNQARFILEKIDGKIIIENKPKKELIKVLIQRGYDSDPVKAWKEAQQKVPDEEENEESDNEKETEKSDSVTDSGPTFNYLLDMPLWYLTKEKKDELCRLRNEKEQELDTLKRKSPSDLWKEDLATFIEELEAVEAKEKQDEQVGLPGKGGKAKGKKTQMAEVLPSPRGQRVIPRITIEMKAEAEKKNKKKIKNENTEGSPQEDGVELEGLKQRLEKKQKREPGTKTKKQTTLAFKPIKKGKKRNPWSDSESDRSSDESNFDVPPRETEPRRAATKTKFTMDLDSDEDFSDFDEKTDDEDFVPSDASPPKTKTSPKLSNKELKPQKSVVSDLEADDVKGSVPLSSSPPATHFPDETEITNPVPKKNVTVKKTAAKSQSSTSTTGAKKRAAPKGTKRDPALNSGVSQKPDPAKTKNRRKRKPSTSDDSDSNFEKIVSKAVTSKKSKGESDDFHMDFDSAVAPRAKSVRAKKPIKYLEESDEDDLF

U2OS [5] = assay: Activity at PgP in human […] cells assessed as Vmax measured per mg of protein incubated for 20 mins by fluorimetrical analysis; type: cell-based
In short: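 U-2OS/DX580 cells exposed 20 min to 0-50 μM drug, washed, intracellular doxorubicin read fluorimetrically; parallel dishes left a further 10 min at 37 °C before reading. Efflux rate (difference, nmol extruded/min/mg cell protein) plotted against initial concentration; Vmax and Km fitted. Means ± SD, n = 3.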

[6] = Stability of compound in pre-heated IMDM at 200 uM at 37 degC by RP-HPLC analysis; type: physicochemical
In short: (§2)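 10 mM DMSO stock diluted into medium pre-warmed to 37 °C, giving 200 μM final, then incubated at 37 °C. Aliquots diluted 1:1 with acetonitrile/0.1% HCOOH, filtered and run on RP-HPLC, quantified against 1–200 μM standards. t1/2 from one-phase exponential decay fit, at least triplicate.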

[7] = Induction of H2S release from compound in IMDM at 100 uM incubated for 1 to 24 hrs using DNS-Az by fluorimetric assay-based HPLC analysis; type: physicochemical
In short: (§3)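 Compound at 200 μM initial (half concentration for two low-solubility compounds) in medium or human serum at 37 °C with dansyl azide. Sampled at 1, 4 and 24 h, diluted with CH3CN, spun and filtered. Isocratic RP-HPLC with fluorescence ex 340/em 535 nm. Dansyl amide peak quantified against NaHS calibration as H2S index. At least triplicate.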

[8] = Half life of compound in pre-heated DMEM at 200 uM at 37 degC by RP-HPLC analysis; type: physicochemical; in short: as §2
[9] = Half life of compound assessed as human serum esterase-mediated degradation at 100 uM by RP-HPLC analysis; type: ADME
In short: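 10 mM DMSO stock added to human serum pre-warmed to 37 °C, giving 100 μM final. Samples taken over time and deproteinized with equal volume acetonitrile/0.1% HCOOH, then spun 2150 g 10 min and filtered. Analysed by RP-HPLC against 1–200 μM calibration. t1/2 from one-phase exponential decay fit, at least triplicate.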

[10] = Induction of H2S release from compound in DMEM at 100 uM incubated for 1 to 24 hrs using DNS-Az by fluorimetric assay-based HPLC analysis; type: physicochemical; in short: as §3
Serum = assay: Induction of H2S release from compound in human serum at 100 uM incubated for 1 to 24 hrs using DNS-Az by fluorimetric assay-based HPLC analysis; type: functional; in short: as §3
H9c2 [11] = assay: Drug uptake in rat H9c2 cells at 5 uM incubated for 24 hrs by fluorimetrical analysis; type: ADME, cell-based; conditions: h9c2, 24 h
In short: (§4)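 Intracellular drug measured after 24 h exposure to 5 μM. Cell lysates read fluorimetrically at ex 475/em 553 nm with cell-free blank subtracted. Converted by calibration curve to nmol drug/mg cell protein. Duplicate, n = 3, mean ± SD.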

U2OS [12] = assay: Drug uptake in human U2OS cells at 5 uM incubated for 24 hrs by fluorimetrical analysis; type: ADME, cell-based; in short: as §4
[13] = Drug uptake in human U2OS/DX30 cells at 5 uM incubated for 24 hrs by fluorimetrical analysis; type: ADME, cell-based; in short: as §4
[14] = Drug uptake in human U2OS/DX100 cells at 5 uM incubated for 24 hrs by fluorimetrical analysis; type: ADME, cell-based; in short: as §4
[15] = Drug uptake in human U2OS/DX580 cells at 5 uM incubated for 24 hrs by fluorimetrical analysis; type: ADME, cell-based; in short: as §4
H9c2 [16] = assay: Cytotoxicity in rat H9c2 cells assessed as intracellular ROS accumulation at 5 uM incubated for 24 hrs by DCFDA-AM probe-based fluorimetrical analysis relative to control; type: cell-based; conditions: h9c2, 24 h
In short: (§5)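 After 24 h at 5 μM, 1×10^6 cells in 0.5 mL PBS were loaded with 5 μM DCFDA-AM for 30 min at 37 °C, spun and resuspended. Fluorescence read at ex 492/em 517 nm, expressed as nmol ROS/mg cell protein. Duplicate, n = 3, mean ± SD.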

H9c2 [17] = assay: Cytotoxicity in rat H9c2 cells assessed as intracellular ROS accumulation at 5 uM incubated for 24 hrs in presence of hydroxocobalamin by DCFDA-AM probe-based fluorimetrical analysis relative to control; type: cell-based; conditions: h9c2, 24 h
In short: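 H9c2 cells held 24 h with 5 μM drug plus 100 μM hydroxocobalamin, then loaded with 5 μM DCFDA-AM for 30 min at 37 °C. Fluorescence read at 492/517 nm, expressed as nmol ROS/mg protein. Duplicate, n = 3.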

H9c2 [18] = assay: Cytotoxicity in rat H9c2 cells at 5 uM incubated for 24 hrs in presence of NAC by LDH release-based spectrofluorimetrical analysis relative to control; type: cell-based; conditions: h9c2, 24 h
U2OS [19] = assay: Induction of intracellular ROS accumulation in human U2OS cells at 5 uM incubated for 24 hrs by DCFDA-AM probe-based fluorimetrical analysis relative to control; type: functional, cell-based; in short: as §5
U2OS [20] = assay: Induction of intracellular ROS accumulation in human U2OS/DX100 cells at 5 uM incubated for 24 hrs by DCFDA-AM probe-based fluorimetrical analysis relative to control; type: functional, cell-based; in short: as §5
U2OS [21] = assay: Induction of intracellular ROS accumulation in human U2OS/DX30 cells at 5 uM incubated for 24 hrs by DCFDA-AM probe-based fluorimetrical analysis relative to control; type: functional, cell-based; in short: as §5
U2OS [22] = assay: Induction of intracellular ROS accumulation in human U2OS/DX580 cells at 5 uM incubated for 24 hrs by DCFDA-AM probe-based fluorimetrical analysis relative to control; type: functional, cell-based; in short: as §5
U2OS [23] = assay: Increase in intracellular ROS accumulation in human U2OS cells at 5 uM incubated for 24 hrs in presence of hydroxocobalamin by DCFDA-AM probe-based fluorimetrical analysis relative to control; type: functional, cell-based; in short: as §1
U2OS [24] = assay: Increase in intracellular ROS accumulation in human U2OS/DX100 cells at 5 uM incubated for 24 hrs in presence of hydroxocobalamin by DCFDA-AM probe-based fluorimetrical analysis relative to control; type: functional, cell-based; in short: as §1

## COC(=O)c1ccc(C(N)=S)cc1
H9c2 [1]
  Activity: Toxic

## C=CCSSCCC(=O)OCC
H9c2 [1]
  Activity: Toxic

## COc1cccc2c1C(=O)c1c(O)c3c(c(O)c1C2=O)C[C@@](O)(C(=O)COC(=O)c1ccc(-c2ssc(=S)c2-c2ccccc2)cc1)C[C@@H]3O[C@H]1C[C@H](N)[C@H](O)[C@H](C)O1.Cl
U2OS [2]
  Activity: Active
U2OS [3]
  Activity: Active
[4]
  inhibition: inactive
U2OS [5]
  Vmax: 10.2 nmol/min/mg
[6]
  Stability: Stable
[7]
  Activity: Not Active
[8]
  half-life at 200 µM: > 24 h
[9]
  half-life at 100 µM: 2.8 h
[10]
  Activity: Not Active
Serum
  Activity: Active
H9c2 [11]
  Drug uptake: Active
H9c2 [1]
  Activity: Non-toxic
U2OS [12]
  Drug uptake: Active
[13]
  Drug uptake: Active
[14]
  Drug uptake: Active
[15]
  Drug uptake: Active
H9c2 [16]
  Activity: Non-toxic
H9c2 [17]
  Activity: Toxic
H9c2 [18]
  Activity: Non-toxic
U2OS [19]
  Activity: inactive
U2OS [20]
  Activity: inactive
U2OS [21]
  Activity: inactive
U2OS [22]
  Activity: inactive
U2OS [23]
  Activity: Active
U2OS [24]
  Activity: Active

## COc1cccc2c1C(=O)c1c(O)c3c(c(O)c1C2=O)C[C@@](O)(C(=O)COC(=O)c1ccc(-c2cssc2=S)cc1)C[C@@H]3O[C@H]1C[C@H](N)[C@H](O)[C@H](C)O1.Cl
U2OS [2]
  Activity: Active
U2OS [3]
  Activity: Active
[4]
  inhibition: inactive
[6]
  Stability: Stable
[7]
  Activity: Active
[8]
  half-life at 200 µM: 21.5 h
[9]
  half-life at 100 µM: 4.6 h
[10]
  Activity: Active
Serum
  Activity: Active
H9c2 [11]
  Drug uptake: Active
H9c2 [1]
  Activity: Non-toxic
U2OS [12]
  Drug uptake: Active
[13]
  Drug uptake: Active
[14]
  Drug uptake: Active
[15]
  Drug uptake: Active
H9c2 [16]
  Activity: Non-toxic
H9c2 [17]
  Activity: Toxic
H9c2 [18]
  Activity: Non-toxic
U2OS [19]
  Activity: inactive
U2OS [20]
  Activity: inactive
U2OS [21]
  Activity: inactive
U2OS [22]
  Activity: inactive
U2OS [23]
  Activity: Active
U2OS [24]
  Activity: Active

## C=CCSSCCC(=O)OCC(=O)[C@]1(O)Cc2c(O)c3c(c(O)c2[C@@H](O[C@H]2C[C@H](N)[C@H](O)[C@H](C)O2)C1)C(=O)c1c(OC)cccc1C3=O.Cl
[4]
  inhibition: inactive
[6]
  Stability: Stable
[7]
  Activity: Not Active
[8]
  half-life at 200 µM: 5.6 h
[9]
  half-life at 100 µM: 3.8 h
[10]
  Activity: Not Active
Serum
  Activity: Active
H9c2 [11]
  Drug uptake: Active
H9c2 [1]
  Activity: Toxic
U2OS [12]
  Drug uptake: Active
[13]
  Drug uptake: Active
[14]
  Drug uptake: Active
[15]
  Drug uptake: Active
H9c2 [16]
  Activity: Non-toxic
H9c2 [17]
  Activity: Toxic
U2OS [19]
  Activity: inactive

## COc1cccc2c1C(=O)c1c(O)c3c(c(O)c1C2=O)C[C@@](O)(C(=O)COC(=O)c1ccc(C(N)=S)cc1)C[C@@H]3O[C@H]1C[C@H](N)[C@H](O)[C@H](C)O1.Cl
[4]
  inhibition: inactive
[6]
  Stability: Stable
[7]
  Activity: Not Active
[8]
  half-life at 200 µM: 3.4 h
[9]
  half-life at 100 µM: 0.633 h
[10]
  Activity: Not Active
Serum
  Activity: Active
H9c2 [11]
  Drug uptake: Active
H9c2 [1]
  Activity: Toxic
U2OS [12]
  Drug uptake: Active
[13]
  Drug uptake: Active
[14]
  Drug uptake: Active
[15]
  Drug uptake: Active
H9c2 [16]
  Activity: Non-toxic
H9c2 [17]
  Activity: Toxic
U2OS [19]
  Activity: inactive

## C=CCSCC(NC(C)=O)C(=O)OCC(=O)[C@]1(O)Cc2c(O)c3c(c(O)c2[C@@H](O[C@H]2C[C@H](N)[C@H](O)[C@H](C)O2)C1)C(=O)c1c(OC)cccc1C3=O.Cl (some centres not stated)
[4]
  inhibition: inactive
[6]
  Stability: Unstable
[7]
  Activity: Not Active
[8]
  half-life at 200 µM: < 0.0167 h
[9]
  half-life at 100 µM: 0.183 h
[10]
  Activity: Not Active
Serum
  Activity: inactive
H9c2 [11]
  Drug uptake: Active
H9c2 [1]
  Activity: Non-toxic
H9c2 [16]
  Activity: Non-toxic
H9c2 [17]
  Activity: Toxic
H9c2 [18]
  Activity: Non-toxic
U2OS [19]
  Activity: inactive

## COc1cccc2c1C(=O)c1c(O)c3c(c(O)c1C2=O)C[C@@](O)(C(=O)COC(=O)c1csc(=S)s1)C[C@@H]3O[C@H]1C[C@H](N)[C@H](O)[C@H](C)O1.Cl
[4]
  inhibition: inactive
[6]
  Stability: Unstable
[7]
  Activity: Not Active
[8]
  half-life at 200 µM: 0.283 h
[9]
  half-life at 100 µM: 0.283 h
[10]
  Activity: Not Active
Serum
  Activity: Active
H9c2 [11]
  Drug uptake: Active
H9c2 [1]
  Activity: Non-toxic
H9c2 [16]
  Activity: Non-toxic
H9c2 [17]
  Activity: Toxic
H9c2 [18]
  Activity: Non-toxic
U2OS [19]
  Activity: inactive

## COc1cccc2c1C(=O)c1c(O)c3c(c(O)c1C2=O)C[C@@](O)(C(=O)COC(=O)COc1ccc(-c2cc(=S)ss2)cc1)C[C@@H]3O[C@H]1C[C@H](N)[C@H](O)[C@H](C)O1.Cl
[4]
  inhibition: inactive
[6]
  Stability: Unstable
[7]
  Activity: Not Active
[8]
  half-life at 200 µM: 0.267 h
[9]
  half-life at 100 µM: 0.05 h
[10]
  Activity: Not Active
Serum
  Activity: Active
H9c2 [11]
  Drug uptake: Active
H9c2 [1]
  Activity: Non-toxic
H9c2 [16]
  Activity: Non-toxic
H9c2 [17]
  Activity: Toxic
H9c2 [18]
  Activity: Non-toxic
U2OS [19]
  Activity: inactive
